Measured values taken from ChEMBL document CHEMBL4513216, “Probing the Open Global Health Chemical Diversity Library for Multistage-Active Starting Points for Next-Generation Antimalarials” (ACS Infect Dis, 2020).

Test: Toxicity liver stage against HepG2, at 10uM
Assay type: cell-based
Set-up: test concentration 10 uM, cell line HepG2-A16-CD81EGFP
Conditions: human, HepG2-A16-CD81EGFP cells; read-out: INHIBITION
Procedure, shortened: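 Uninfected HepG2-A16-CD81EGFP cells, 3 × 10^3 per well, 1536-well, plated on prespotted compound at 10 μM final, parasite-free screening media added to match infected plates; puromycin 10 μM positive, DMSO 0.5% negative; run in parallel with 48 h PbLuc assay at 37 °C, 5% CO2; viability by CellTiter-Glo luminescence, normalized to controls.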

| Compound | cytotoxicity at 10 µM |
| --- | --- |
| FC(F)(F)c1ccc2nc([C@H]3CCN(C4CCC4)C3)[nH]c2c1 | 8.04% |
| CNCc1cn(C[C@H]2C[C@@H]3CCN2C[C@@H]3C(=O)NC2CCCCC2)nn1 | 1.73% |
| Cn1cnc2cc(CCC(=O)Nc3nc[nH]n3)ccc21 | 4.44% |
| O=C(NCCN1CCCC1)c1nc2c(o1)CN(c1ncccn1)C2 | 1.24% |
| COCC(=O)N1CCC2(CC1)CC(N1CCN(C)CC1)CO2 (stereo not given) | -1.25% |
| CN1C(=O)CC2(CCN(Cc3cnn(C)c3)CC2)c2ccccc21 | 15.7% |
| Cc1cnc(CNC(=O)c2cc3c(s2)CCN3S(C)(=O)=O)cn1 | 2.22% |
| O=C(C1CN(CC2CC2)CC12CCOCC2)N1CCCC1 (stereo not given) | 7.28% |
| COC1COC2(CCN(C(=O)c3cocn3)CC2)C1 (stereo not given) | 9.64% |
| CCc1c(C(=O)O)nnn1-c1ccc(C)cc1C | -5.11% |
| CCn1cc(Cl)c(C(=O)NCCCN(C)C)n1 | 9.46% |
| Cc1cccc(-n2nnnc2C(C)(C)Nc2ccccc2C)c1 | 8% |
| O=C1CNc2ncnc(N3CCN(Cc4ccccc4F)CC3)c2N1 | 9.87% |
| Nc1cc(-c2c[nH]nc2C2CCCN2S(=O)(=O)c2ccccc2)ccn1 (stereo not given) | 6.34% |
| Cc1cnc2cc(C3CCN(C(=O)c4ccncc4)CC3)[nH]c2n1 | -22.1% |
| COCc1nc(C2CCN(Cc3ncc[nH]3)CC2)no1 | -23.1% |
| Cc1cc(-c2cnc(N3CCNC(=O)C3)nc2-c2cccnc2C)on1 | -6.9% |
| Cc1ccc(-c2cc(N)c(=O)n(CC(=O)NCC3CCCCC3)n2)s1 | 2.44% |
| COCc1c(Br)cccc1NC(=O)CC(F)(F)F | 2.38% |
| Cn1cc(S(=O)(=O)Nc2ccc3[nH]c(C4CCC4)nc3c2)cn1 | -8.36% |
| O=C(Cc1ccc2c(c1)CCC2)NC1CCN(Cc2ccccc2)CC1 | 1.88% |
| CCOc1cc(Cl)ccc1CNC(=O)c1ccc(=O)n(C)c1 | -4.01% |
| COc1cccc(CN(C)C(C)C(=O)Nc2nc(C)c(C)s2)c1 (stereo not given) | 9.74% |
| Cc1ccc(C(=O)NCc2ccnc(N3CCN(C)CC3)c2)cn1 | -2.07% |
| CN(C)C(=O)C1SCCc2ccccc21 (stereo not given) | 1.81% |
| O=C(Cn1cc(C2CC2)nn1)N(Cc1ccco1)CC1CCCO1 (stereo not given) | 0.0636% |
| O=S(=O)(Cc1ccon1)N1CCN(c2ccncc2Cl)CC1 | -4.96% |
| COc1ccc(OCCNC(=O)c2ccc3c(=O)[nH][nH]c(=O)c3c2)cc1 | -4.83% |

| Compound | cytotoxicity at 10 µM |
| --- | --- |
| CCc1cnc(CN(C)C(=O)NC2CCN(CC3CC3)C2)s1 (stereo not given) | -3.86% |
| Cc1cc(F)ccc1NC(=O)NCC(C)N1CCOCC1 (stereo not given) | -4.1% |
| Cc1nnc(C(NS(=O)(=O)c2cc(C)c(F)cc2F)C(C)C)[nH]1 (stereo not given) | -6.04% |
| CC(C)C(=O)N1CCN(CCOc2cccc(C#N)c2)CC1 | 10.8% |
| Cc1ccc(C2CCCCCN2CCNS(C)(=O)=O)o1 (stereo not given) | 0.395% |
| Cc1cc(F)c(S(=O)(=O)Nc2ccn(CCC#N)n2)cc1F | 17.3% |
| Cc1cccc(N2CCN(C(=O)CCCC(=O)N(C)C)C(C)C2)n1 (stereo not given) | 14.6% |
| CCS(=O)(=O)NCCNCc1cc(F)ccc1Br | 1.58% |
| CC(C)C(=O)N1CCN(CC(O)c2cc(Cl)ccc2Cl)CC1 (stereo not given) | 3.41% |
| CCCC1(CNCc2ncc[nH]2)CCC1 | 2.24% |
| CC(C)(C)c1cnc(CN2CCC(NC(=O)Nc3ccccc3)CC2)o1 | -12.3% |
| CN(C)C(=O)NCC1CC2(CO1)CN(c1nncs1)C2 (stereo not given) | -96.3% |
| O=C(CC(F)(F)F)N1CCC2(CCCN(c3nncs3)C2)C1 (stereo not given) | -105% |
| Cn1cnc(-c2nc(C(=O)NCCN3CCCC3)c3ccccn23)c1 | -109% |
| O=C(c1cnccn1)N1CCc2c(COCC3CC3)cncc2C1 | -72.4% |
| O=C(c1ccccn1)N1CC[C@@H](N2CCOCC2)[C@@H]1Cc1ccccc1 | -77.9% |
| CS(=O)(=O)NCc1nnc2n1CCN(CC1CC1)C2 | -0.285% |
| O=C(O)[C@@H]1CN(C(=O)CSCCN2CCCC2)C[C@H]1c1ccccc1 | -12.1% |
| COc1ccccc1N1CCC(N2CCOCC(CO)C2)CC1 (stereo not given) | -6.85% |
| Cc1cnc(CNc2ncc(C)c(-c3cnn(C)c3)n2)cn1 | 7.86% |
| CCOc1cc2c(cc1CN1CCC3(CC1)CNC(=O)C3)CCC2 | -2.04% |
| CCc1ccc(CN2CCN(CCOC)[C@@H]3CS(=O)(=O)C[C@@H]32)cc1 | -5.72% |
| CCC[C@H]1CN(C2CCOCC2)C[C@@H]1NC(=O)CCc1cnccn1 | 3.12% |
| CCCN(CCC)C(=O)c1cc(CN2CCC(O)CC2)on1 | 1.29% |
| CC(=O)NCCNc1nc(-c2ccccn2)nc2c1c(C)nn2C | 2.72% |
| CCN(Cc1ccccn1)Cc1cc(Cl)ccc1OC | 1.45% |
| COC[C@]1(O)CCN(C2CCN(c3ccc(F)c(F)c3)CC2)CC1(C)C | -3.85% |
